OX1R antag-1: human HCRTR1 antagonism | O43613 | CHO/OX1R cells, Fluo-8 calcium fluorescence, orexin A | inhibition, % at 5 µM | 330,000 compounds, 0.43% hits | AID 434989;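 active = inhibition above its plate's threshold, mean inhibition of all tested compounds on the plate plus 3 SD, cut at about 37% in these data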
GalR3 antagonist: antagonists of human GalR3; HEK293 GalR3-CNG cAMP membrane potential fluorescence; galR3 body fused to GalR1 C-terminus; inhibition, % at 3 µM; 360,000 compounds, 0.44% hits;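 active = inhibition above the screen-wide average plus 3 SD, cut at about 13% in these data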;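 note: forskolin and galanin both at EC90 stimulate the cells; cAMP rise reported by CNG channel membrane potential dye signal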
Target sequence (O60755 1-299 limits assumed): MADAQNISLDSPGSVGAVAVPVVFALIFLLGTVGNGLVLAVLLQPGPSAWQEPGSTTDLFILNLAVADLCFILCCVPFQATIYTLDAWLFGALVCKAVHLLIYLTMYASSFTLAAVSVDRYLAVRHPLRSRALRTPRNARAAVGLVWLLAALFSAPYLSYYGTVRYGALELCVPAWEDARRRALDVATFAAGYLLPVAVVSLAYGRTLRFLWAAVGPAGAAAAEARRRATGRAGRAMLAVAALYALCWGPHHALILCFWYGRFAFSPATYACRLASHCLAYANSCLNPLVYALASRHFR
OX1R antag-2: OX1R (human) antagonism; AID 485270; inhibition, % at 6.6 µM; O43613; OX1R-expressing cells, FRET antagonist read-out; 330,000 compounds, 1.8% hits; in the data active = inhibition mostly above about 38%, no sharp cut-off; inactive = mostly below about 40%
GPR7 antagonist: antagonists of human GPR7 (neuropeptides B/W receptor 1). AID 1861. P48145. inhibition, % at 4.4 µM. 290,000 compounds, 1.1% hits. GPR7-expressing cells, fluorescence antagonist assay; in the data active = inhibition above about 16%, passing the limit was not always enough;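 note: cells stimulated with the agonist NPW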
Target sequence (P48145 whole entry, looked up): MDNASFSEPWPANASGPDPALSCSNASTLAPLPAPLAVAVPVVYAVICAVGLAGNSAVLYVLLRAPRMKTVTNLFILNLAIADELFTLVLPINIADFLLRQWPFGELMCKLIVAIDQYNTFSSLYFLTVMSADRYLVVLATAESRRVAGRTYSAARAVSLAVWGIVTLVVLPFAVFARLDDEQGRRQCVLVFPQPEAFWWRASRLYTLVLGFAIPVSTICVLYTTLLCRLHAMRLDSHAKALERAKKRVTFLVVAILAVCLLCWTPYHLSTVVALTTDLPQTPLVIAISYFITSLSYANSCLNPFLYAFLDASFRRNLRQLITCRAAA
CHO parental Ca: counter-screen: ATP calcium response change in parental CHO cells; parental CHO-K1, ATP-induced calcium, Fluo-8 fluorescence; inhibition, % at 5.6 µM; 330,000 compounds, 0.63% hits; AID 463079;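 active = inhibition above that plate's mean sample inhibition plus 3 SD, cut at about 26% in these data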
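material = parental CHO cells | also added = ATP as calcium-mobilizing challenge | dosing = single point at 5.6 µM | detection = intracellular calcium via Fluo-8 no-wash fluorescent dye | read-out = % inhibition | benchmarks = low control ATP plus DMSO, high control DMSO only | repeats = one well per compound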
OX1R HTRF confirm: OX1R (human) antagonism, HTRF confirmed. 1,800 compounds, 49% hits. shares compounds with OX1R antag-2. inhibition, % at 6.6 µM. OX1R-expressing cells, HTRF antagonist assay. AID 492964; in the data active = inhibition above about 55%;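 note: CHO cells expressing OX1R stimulated with orexin A at about EC80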
CHO-K1 HTRF: counter-screen: parental CHO-K1 HTRF response | shares compounds with OX1R antag-2 | parental CHO-K1 cells, HTRF counterscreen | inhibition, % at 6.6 µM | 1,800 compounds, 48% hits | AID 493232; in the data active = inhibition above about 17%
Hits are given with their value; – = inactive; · = no result given. This is a sample that favours compounds with a hit; in the whole collection about 3.1% have one here.

SMILES	OX1R antag-1	GalR3 antagonist	OX1R antag-2	GPR7 antagonist	CHO parental Ca	OX1R HTRF confirm	CHO-K1 HTRF
CCCCN1C(=O)C(CC(=O)NCCCN(C)C)CC(C(=O)N2CCOCC2)=C1C (stereo not drawn)	·	–	·	·	·	·	·
CC(C)(C)C(=O)Nc1cccc(-c2nc3ccccc3[nH]2)c1	–	–	–	–	–	·	·
CCOc1cc(OCC)cc(C(=O)NCCN2CCC(n3c(=O)[nH]c4ccccc43)CC2)c1	·	–	·	·	·	·	·
O=C1c2cccc3cc([N+](=O)[O-])cc(c23)C(=O)N1/N=C/c1ccc(O)cc1O	–	–	181	–	–	74	108
Cc1csc(NC(=O)CSCC(=O)O)c1-c1nc2ccccc2s1	–	–	83	–	–	88	–
N#C/C(=N\Nc1ccc(Cl)cc1)C(=N)N1CCCCC1	–	–	77	–	–	–	–
O=C(/C=C(\Nc1cccc(F)c1)c1ccccc1)c1ccccc1	·	–	·	·	·	·	·
CN(C1CCS(=O)(=O)C1)S(=O)(=O)c1cccc2nsnc12 (stereo not drawn)	–	–	90	–	–	–	41
CCOc1cc(/C=C2/NC(=O)NC2=O)cc([N+](=O)[O-])c1O	–	–	80.3	–	–	–	73.9
Cn1c(Cn2c(=O)sc3ccccc32)nnc1SCc1ccccn1	–	–	–	–	–	·	·
O=C(CC1SC(=Nc2ccccc2)N(CCO)C1=O)Nc1ccccc1 (stereo not drawn)	–	–	–	–	–	·	·
COc1ccc2cc3cc(C(=O)NCCCN4CCOCC4)oc3nc2c1	–	–	135.1	–	–	56.4	35.0
CCOC(=O)N/N=C\c1ccc([N+](=O)[O-])o1	–	–	78.2	–	–	–	79.3
O=C(N/N=C/c1ccc([N+](=O)[O-])cc1)c1ccc2nc[nH]c2c1	–	–	114	–	–	–	41
CNC(C)C#Cc1ccc2c(=O)c3c(OC)cccc3oc2c1 (stereo not drawn)	–	·	–	–	–	·	·
CN1C(=O)/C(=C2/C=Cc3ccccc3N2CCCS(=O)(=O)O)SC1=S	–	–	100	–	–	59	97
CN(C)C(CNC(=O)c1cccc(S(=O)(=O)N2CCN(c3ccc(F)cc3)CC2)c1)c1ccccc1 (stereo not drawn)	·	–	·	·	·	·	·
O=[N+]([O-])c1ccc(-n2cccn2)c(-c2nn[nH]n2)c1	–	–	108	–	–	–	54
CCOC(=O)C1CCN(C2=C(NS(=O)(=O)c3ccc(Cl)cc3)C(=O)c3ccccc3C2=O)CC1	–	–	114.0	–	–	118.7	42.2
Cc1nn(C)cc1CN(C)C(=O)C1CCC(=O)N(CCc2cccc(F)c2)C1 (stereo not drawn)	·	–	·	·	·	·	·
Cc1cccc(C)c1NC(=O)C(C1CC1)n1c(-c2ccc(-c3ccccc3)cc2)nc2ccccc21 (stereo not drawn)	·	–	·	·	·	·	·
N#CCCn1cc(/C=N/O)c(-c2ccccc2)n1	–	–	–	–	–	·	·
O=C1CSC(=S)N1/N=C/c1ccc(O)c(O)c1O	–	·	84	–	–	–	–
O=C(COC(=O)c1cc[n+]([O-])cc1)Nc1ccc(SC(F)F)cc1	–	–	–	–	–	·	·
O=C1c2ccccc2C(=O)c2c(/C=C/N3CCCCC3)ccnc21	·	–	·	·	·	·	·
SMILES	OX1R antag-1	GalR3 antagonist	OX1R antag-2	GPR7 antagonist	CHO parental Ca	OX1R HTRF confirm	CHO-K1 HTRF
CCOC(=O)C1CCCN(C2=C(NS(=O)(=O)c3ccc(Br)cc3)C(=O)c3ccccc3C2=O)C1 (stereo not drawn)	–	–	89.3	–	–	72.9	77.4
Cn1c(-c2ccccc2)c(Sc2ccccc2)c2cc(-c3ccc4[nH]ccc4c3)ccc21	·	–	·	·	·	·	·
N#CC1=C(N)Oc2c(oc(CO)cc2=O)C1c1cccs1 (stereo not drawn)	–	–	76.8	–	–	–	22.0
Cc1ccc(S(=O)(=O)N2[C@@H](c3cccc(Cl)c3)C(C(=O)O)=CC[C@H]2c2ccc3c(c2)OCO3)cc1	–	–	83	·	–	87	–
O=C(NCCN1CCOCC1)c1cc2c(=O)n3ccccc3nc2n1Cc1ccccc1	–	–	–	–	–	·	·
CCc1cc(CNC(=O)C2CCC(=O)N(Cc3ccccc3F)C2)on1 (stereo not drawn)	·	–	·	·	·	·	·
CC(NC(=O)C=Cc1ccco1)C(=O)NC(Cc1ccccc1)C(N)=O (stereo not drawn)	·	–	·	·	·	·	·
COc1cc2c(cc1OC)C(c1ccccc1)N(C(=O)c1ccccc1)CC2 (stereo not drawn)	–	–	–	–	–	·	·
COc1ccccc1N(CC(O)COc1ccc(C)cc1)S(=O)(=O)c1ccccc1 (stereo not drawn)	–	–	78	–	–	91	–
Oc1ccccc1CNc1cccc2cccnc12	–	–	120	–	–	–	–
O=C(NCCc1ccc2c(c1)OCO2)Oc1ccccc1	·	–	·	·	·	·	·
O=C(CNC(=O)c1ccccc1)c1ccccc1	–	–	84.8	·	–	–	–
C[C@@H]1ON(C)[C@H]2C[C@H]3c4[nH]c5c(-c6ccc(C(F)(F)F)cc6)cccc5c4CCN3C(=O)[C@@H]12	·	–	·	·	·	·	·
Cc1ccc(-c2nn3c(C)nnc3s2)cc1NC(=O)c1cccs1	–	–	–	–	–	·	·
COC(=O)[C@@]1(Cc2ccc(OC)cc2)[C@H]2c3cc(C(=O)N4CCCC4)n(Cc4ccccc4)c3C[C@H]2CN1C(=O)c1ccccc1	·	–	·	·	·	·	·
C/C(N)=C(/C#N)C(=O)CSc1nnnn1-c1ccccc1	–	–	–	–	–	·	·
O=C(N/N=C/c1cccc([N+](=O)[O-])c1)c1cnccn1	–	–	106	–	–	–	61
CCN(CC)C(=O)C1=C(C)N(CCCOC)C(=O)C(CC(=O)NCc2ccco2)C1 (stereo not drawn)	·	–	·	·	·	·	·
Cc1ccnc(NC(=O)c2ccc([N+](=O)[O-])o2)c1	–	–	94	–	–	–	68
CCCCOc1ccc(-c2nnc(-c3cc[n+](C)cc3)o2)cc1	–	–	102	–	–	88	74
COc1ccc(C(=O)O)cc1NS(=O)(=O)c1cccc2nsnc12	–	–	116	–	–	–	30
COc1ccc(/C=C/C(=O)O/N=C(\N)c2ccccc2)cc1OC	–	–	81.4	–	–	–	–
CC1CCCN(C2=C(NS(=O)(=O)c3ccc(Br)cc3)C(=O)c3ccccc3C2=O)C1 (stereo not drawn)	–	–	–	–	–	·	·
CCCCCCCN(c1ccccc1)[C@@H]1C[C@H]2CCCC(=O)N3CC[C@@H](C1)[C@@H]23	·	–	·	·	·	·	·
Cc1ccccc1NC(=O)C1CCCN1S(=O)(=O)c1ccc2c(c1)n(C)c(=O)c(=O)n2C (stereo not drawn)	–	–	–	–	–	·	·
CC(C)(C)c1ccc(-c2cc(-c3ccccc3O)[nH]n2)cc1	–	–	–	–	–	·	·
Cc1cccc2c3nc4ccccc4nc3n(C)c12	–	–	81.4	–	–	92.0	–
Cc1[nH]n(-c2ccccc2)c(=O)c1/C=N/Nc1nncc(-c2ccccc2)n1	–	–	80	–	–	–	–
C[C@@H]1C=CCCO[C@]12C(=O)N(CC1CC1)c1ccccc12	·	–	·	·	·	·	·

Screens: PubChem BioAssay, The Scripps Research Institute Molecular Screening Center
